From ChEMBL document CHEMBL4699542, “Design and synthesis of novel methoxypyridine-derived gamma-secretase modulators” (Bioorg Med Chem, 2020)
≈ marks a conversion by molar mass, not a printed value.

How the values were obtained:
Cytochrome P450 2C9 = Cytochrome P450 2C9 (Homo sapiens, UniProt P11712); experiment: Inhibition of recombinant CYP2C9 (unknown origin) by fluorescence-based assay; assay type: ADME
In short: (§1)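 Recombinant CYP isoforms (five tested) screened for inhibition in fluorescence-based assays; IC50 in μM.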

[1] = Metabolic stability in rat liver microsomes assessed as parent compound remaining at 1 uM incubated for 30 mins; assay type: ADME, Microsome; settings: 0.5 h
In short: (§2)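 Test compound at 1 μM incubated 30 min with human, rat or mouse liver microsomes (1 mg/mL); parent remaining expressed as %.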

[2] = Kinetic aqueous solubility of the compound in pH 7.4 PBS buffer by UV/Visible absorbance analysis; assay type: physicochemical; settings: read-out: Kinetic_solubility
In short: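 Kinetic solubility determined in PBS at pH 7.4 by UV/Vis absorbance, reported in μM.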

Cytochrome P450 3A4 = Cytochrome P450 3A4 (Homo sapiens, UniProt P08684); experiment: Inhibition of recombinant CYP3A4 (unknown origin) by fluorescence-based assay; assay type: ADME
Cytochrome P450 2C19 = Cytochrome P450 2C19 (Homo sapiens, UniProt P33261); experiment: Inhibition of recombinant CYP2C19 (unknown origin) by fluorescence-based assay; assay type: ADME; in short: as §1
[3] = Metabolic stability in mouse liver microsomes assessed as parent compound remaining at 1 uM incubated for 30 mins; assay type: ADME, Microsome; settings: 0.5 h; in short: as §2
Cytochrome P450 1A2 = target: T1, Cytochrome P450 1A2 (Homo sapiens, UniProt P05177); experiment: Inhibition of recombinant CYP1A2 (unknown origin) by fluorescence-based assay; assay type: ADME; in short: as §1
T1 sequence (P05177 whole entry): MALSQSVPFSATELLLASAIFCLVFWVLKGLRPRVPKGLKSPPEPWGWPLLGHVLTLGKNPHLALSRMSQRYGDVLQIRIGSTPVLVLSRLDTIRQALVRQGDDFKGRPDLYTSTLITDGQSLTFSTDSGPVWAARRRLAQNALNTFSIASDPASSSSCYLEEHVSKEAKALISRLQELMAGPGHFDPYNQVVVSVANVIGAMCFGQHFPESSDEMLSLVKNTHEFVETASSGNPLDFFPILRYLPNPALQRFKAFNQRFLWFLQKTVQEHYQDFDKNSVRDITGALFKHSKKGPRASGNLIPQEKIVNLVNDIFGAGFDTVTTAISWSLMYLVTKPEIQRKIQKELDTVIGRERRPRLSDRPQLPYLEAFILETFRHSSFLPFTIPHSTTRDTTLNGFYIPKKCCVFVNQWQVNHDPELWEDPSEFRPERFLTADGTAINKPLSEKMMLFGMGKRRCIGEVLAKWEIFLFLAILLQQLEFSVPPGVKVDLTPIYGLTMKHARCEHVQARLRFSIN

Cytochrome P450 2D6 = Cytochrome P450 2D6 (Homo sapiens, UniProt P10635); experiment: Inhibition of recombinant CYP2D6 (unknown origin) by fluorescence-based assay; assay type: ADME; in short: as §1
[4] = Metabolic stability in human liver microsomes assessed as parent compound remaining at 1 uM incubated for 30 mins; assay type: ADME, Microsome; settings: microsomes, 0.5 h, 1 µM; in short: as §2
Gamma-secretase = experiment: Modulation of gamma secretase in human SH-SY5Y cells overexpressing wild type APP751 assessed as inhibition of amyloid beta (35 to 42 residues) formation incubated for overnight by ELISA; assay type: cell-based
In short: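 SHSY5Y-APP751 cells plated at 75K/well and incubated overnight at 37 °C, then treated 24 h over 10 concentrations ([…]–10 μM, 1:3.16 steps, in duplicate). Medium Aβ42 measured by sandwich ELISA (Aβ35–42 capture, AP-conjugated Aβ1–12 detection, CDP-Star luminescence) against an Aβ42 standard curve.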

[5] = Cmax in CD-1 mouse at 1 mg/kg, iv administered as single dose measured up to 24 hrs; assay type: ADME, organism-based; set-up: route intravenous, dose 1 mg/kg, time <=24; settings: in vivo
In short: (§3)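 Male CD-1 mice, 6–8 weeks old, single dose by tail vein (1 mg/kg, 3% NMP/45% PEG300/12% ethanol/40% water) or oral gavage (5 mg/kg, 5% NMP/95% PEG300). Retro-orbital plasma sampled 0.083 (iv only) to 24 h, n=3/timepoint, and analysed by HPLC/MS/MS. Non-compartmental analysis. Half-life taken from the terminal phase using ≥3 non-zero points after Tmax.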

[6] = AUC infinity in CD-1 mouse at 1 mg/kg, iv administered as single dose measured up to 24 hrs; assay type: ADME, organism-based; set-up: route intravenous, dose 1 mg/kg, time <=24; settings: in vivo; in short: as §3
[7] = Efflux ratio of apparent permeability from basolateral to apical membrane over apical to basolateral membrane in MDCK-MDR1 cells; assay type: ADME, cell-based, Canis lupus familiaris; settings: dog
In short: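 Calculated as B-A/A-B apparent permeability ratio across MDR1-MDCK cell monolayers; A-B permeability expressed as ×10⁻⁶ cm/s.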

[8] = Oral bioavailability in CD-1 mouse at 5 mg/kg administered as single dose measured up to 24 hrs; assay type: ADME, organism-based; settings: in vivo
In short: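 CD-1 mouse PK after single iv (1 mg/kg) and oral gavage (5 mg/kg) dosing, with plasma sampled to 24 h (n=3/timepoint) and measured by HPLC/MS/MS. F(%) = (AUC0-inf po × Dose iv)/(AUC0-inf iv × Dose po) × 100.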

[9] = Ratio of drug concentration in CD-1 mouse brain to plasma at 0.4 mg/kg, iv measured after 1 hr; assay type: ADME, organism-based
[10] = Apparent permeability from apical to basolateral membrane in MDCK-MDR1 cells; assay type: ADME, cell-based, Canis lupus familiaris; settings: dog
In short: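 Apical-to-basolateral apparent permeability (×10⁻⁶ cm/s) measured across MDR1-MDCK cell monolayers.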

[11] = Cmax in CD-1 mouse at 5 mg/kg, po administered as single dose measured up to 24 hrs; assay type: ADME, organism-based; set-up: route oral, dose 5 mg/kg, time <=24; settings: in vivo; in short: as §3
[12] = target: Voltage-gated inwardly rectifying potassium channel KCNH2 (Homo sapiens, UniProt Q12809); experiment: Inhibition of human ERG expressed in HEK293 cells by patch clamp assay; assay type: cell-based
[13] = AUClast in CD-1 mouse at 5 mg/kg, po administered as single dose measured up to 24 hrs; assay type: ADME, organism-based; set-up: route oral, dose 5 mg/kg, time <=24; settings: in vivo; in short: as §3
[14] = Ratio of drug concentration in CD-1 mouse brain to plasma at 5 mg/kg, po measured after 1 hr; assay type: ADME, organism-based
In short: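 Male CD-1 mice dosed once iv (1 mg/kg) or by oral gavage (5 mg/kg). Brain and plasma collected 1 h post dose (n=3/timepoint). Drug levels by HPLC/MS/MS; brain/plasma ratio calculated from these levels.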

[15] = Half life in CD-1 mouse at 1 mg/kg, iv administered as single dose measured up to 24 hrs; assay type: ADME, organism-based; settings: mouse, in vivo, 1 mg/kg, 24 h; in short: as §3
[16] = AUClast in CD-1 mouse at 1 mg/kg, iv administered as single dose measured up to 24 hrs; assay type: ADME, organism-based; set-up: route intravenous, dose 1 mg/kg, time <=24; settings: in vivo; in short: as §3
[17] = Tmax in CD-1 mouse at 5 mg/kg, po administered as single dose measured up to 24 hrs; assay type: ADME, organism-based; settings: in vivo
In short: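 Male CD-1 mice, 6–8 weeks old, single oral gavage dose in 5% NMP/95% PEG300. Plasma (K3EDTA, retro-orbital, under isoflurane) taken at 0.25, 0.5, 1, 2, 4, 8 and 24 h, n=3/timepoint, analysed by HPLC/MS/MS. Non-compartmental extravascular analysis (Model 200); Tmax taken directly from the data.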

[18] = Volume of distribution at steady state in CD-1 mouse at 1 mg/kg, iv administered as single dose measured up to 24 hrs; assay type: ADME, organism-based; settings: in vivo
In short: (§4)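 Male CD-1 mice, 6–8 weeks old, single tail-vein dose in 3% NMP/45% PEG300/12% ethanol/40% sterile water. Retro-orbital plasma (K3EDTA) taken at 0.083, 0.25, 0.5, 1, 2, 4, 8 and 24 h, n=3/timepoint, analysed by HPLC/MS/MS. Non-compartmental analysis (Model 201, uniform weighting); Tmax read directly from the data.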

[19] = Tmax in CD-1 mouse at 1 mg/kg, iv administered as single dose measured up to 24 hrs; assay type: ADME, organism-based; settings: in vivo; in short: as §4
[20] = Half life in CD-1 mouse at 5 mg/kg, po administered as single dose measured up to 24 hrs; assay type: ADME, organism-based; settings: in vivo; in short: as §3

Chain of Cytochrome P450 2C9 (P11712 whole entry, canonical isoform): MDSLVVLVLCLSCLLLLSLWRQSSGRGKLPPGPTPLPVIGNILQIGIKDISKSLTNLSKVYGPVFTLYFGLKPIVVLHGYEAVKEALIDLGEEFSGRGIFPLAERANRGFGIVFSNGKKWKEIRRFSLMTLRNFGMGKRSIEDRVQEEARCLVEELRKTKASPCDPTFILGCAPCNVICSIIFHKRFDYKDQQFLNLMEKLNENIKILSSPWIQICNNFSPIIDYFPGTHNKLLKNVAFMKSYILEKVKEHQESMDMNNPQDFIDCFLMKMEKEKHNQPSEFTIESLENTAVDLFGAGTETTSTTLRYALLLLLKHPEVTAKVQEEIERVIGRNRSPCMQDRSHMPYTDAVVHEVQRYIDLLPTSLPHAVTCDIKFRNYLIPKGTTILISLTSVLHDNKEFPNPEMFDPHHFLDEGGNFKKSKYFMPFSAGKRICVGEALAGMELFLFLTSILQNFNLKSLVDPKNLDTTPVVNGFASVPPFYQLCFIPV
Chain of Cytochrome P450 3A4 (P08684 whole entry): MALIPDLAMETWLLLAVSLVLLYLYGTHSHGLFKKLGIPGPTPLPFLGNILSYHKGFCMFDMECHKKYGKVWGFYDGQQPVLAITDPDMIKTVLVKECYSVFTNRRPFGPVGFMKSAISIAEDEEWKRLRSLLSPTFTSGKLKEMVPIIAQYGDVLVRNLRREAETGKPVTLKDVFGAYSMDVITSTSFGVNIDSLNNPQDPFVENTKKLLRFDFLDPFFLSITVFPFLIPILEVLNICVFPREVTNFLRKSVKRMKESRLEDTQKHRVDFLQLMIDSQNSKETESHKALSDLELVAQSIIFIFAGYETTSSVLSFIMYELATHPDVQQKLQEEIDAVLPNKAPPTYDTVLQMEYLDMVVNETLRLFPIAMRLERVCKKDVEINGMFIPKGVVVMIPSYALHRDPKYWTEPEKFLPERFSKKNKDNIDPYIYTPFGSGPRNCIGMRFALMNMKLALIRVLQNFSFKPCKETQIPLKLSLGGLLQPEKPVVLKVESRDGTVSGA
Chain of Cytochrome P450 2D6 (P10635 whole entry): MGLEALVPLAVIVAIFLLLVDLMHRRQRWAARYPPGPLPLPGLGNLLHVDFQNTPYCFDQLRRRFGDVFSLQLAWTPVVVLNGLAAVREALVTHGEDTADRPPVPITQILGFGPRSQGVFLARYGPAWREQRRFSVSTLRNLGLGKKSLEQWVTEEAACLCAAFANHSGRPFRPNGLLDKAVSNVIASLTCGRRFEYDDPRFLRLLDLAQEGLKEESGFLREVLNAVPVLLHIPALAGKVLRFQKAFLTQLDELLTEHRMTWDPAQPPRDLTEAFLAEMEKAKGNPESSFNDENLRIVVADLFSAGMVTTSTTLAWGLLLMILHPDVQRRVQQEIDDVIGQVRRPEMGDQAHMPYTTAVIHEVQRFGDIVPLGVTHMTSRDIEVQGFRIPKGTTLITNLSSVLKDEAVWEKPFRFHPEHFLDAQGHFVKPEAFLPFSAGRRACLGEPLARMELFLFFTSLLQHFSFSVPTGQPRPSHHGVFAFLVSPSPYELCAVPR
Chain of Cytochrome P450 2C19 (P33261 whole entry): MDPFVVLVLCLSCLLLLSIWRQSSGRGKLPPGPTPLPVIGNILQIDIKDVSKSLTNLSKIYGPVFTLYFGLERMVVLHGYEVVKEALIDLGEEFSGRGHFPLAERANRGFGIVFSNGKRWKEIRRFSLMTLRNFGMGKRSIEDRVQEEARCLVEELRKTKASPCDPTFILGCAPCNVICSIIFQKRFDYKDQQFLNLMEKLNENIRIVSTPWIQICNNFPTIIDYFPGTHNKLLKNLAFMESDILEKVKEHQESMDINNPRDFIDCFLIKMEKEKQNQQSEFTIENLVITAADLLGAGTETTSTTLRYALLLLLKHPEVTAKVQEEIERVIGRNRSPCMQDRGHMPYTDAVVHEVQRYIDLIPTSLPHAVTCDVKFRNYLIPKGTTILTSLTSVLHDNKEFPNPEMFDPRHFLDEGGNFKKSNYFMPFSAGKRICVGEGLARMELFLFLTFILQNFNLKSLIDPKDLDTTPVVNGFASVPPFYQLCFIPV
Chain of Voltage-gated inwardly rectifying potassium channel KCNH2 (Q12809 whole entry): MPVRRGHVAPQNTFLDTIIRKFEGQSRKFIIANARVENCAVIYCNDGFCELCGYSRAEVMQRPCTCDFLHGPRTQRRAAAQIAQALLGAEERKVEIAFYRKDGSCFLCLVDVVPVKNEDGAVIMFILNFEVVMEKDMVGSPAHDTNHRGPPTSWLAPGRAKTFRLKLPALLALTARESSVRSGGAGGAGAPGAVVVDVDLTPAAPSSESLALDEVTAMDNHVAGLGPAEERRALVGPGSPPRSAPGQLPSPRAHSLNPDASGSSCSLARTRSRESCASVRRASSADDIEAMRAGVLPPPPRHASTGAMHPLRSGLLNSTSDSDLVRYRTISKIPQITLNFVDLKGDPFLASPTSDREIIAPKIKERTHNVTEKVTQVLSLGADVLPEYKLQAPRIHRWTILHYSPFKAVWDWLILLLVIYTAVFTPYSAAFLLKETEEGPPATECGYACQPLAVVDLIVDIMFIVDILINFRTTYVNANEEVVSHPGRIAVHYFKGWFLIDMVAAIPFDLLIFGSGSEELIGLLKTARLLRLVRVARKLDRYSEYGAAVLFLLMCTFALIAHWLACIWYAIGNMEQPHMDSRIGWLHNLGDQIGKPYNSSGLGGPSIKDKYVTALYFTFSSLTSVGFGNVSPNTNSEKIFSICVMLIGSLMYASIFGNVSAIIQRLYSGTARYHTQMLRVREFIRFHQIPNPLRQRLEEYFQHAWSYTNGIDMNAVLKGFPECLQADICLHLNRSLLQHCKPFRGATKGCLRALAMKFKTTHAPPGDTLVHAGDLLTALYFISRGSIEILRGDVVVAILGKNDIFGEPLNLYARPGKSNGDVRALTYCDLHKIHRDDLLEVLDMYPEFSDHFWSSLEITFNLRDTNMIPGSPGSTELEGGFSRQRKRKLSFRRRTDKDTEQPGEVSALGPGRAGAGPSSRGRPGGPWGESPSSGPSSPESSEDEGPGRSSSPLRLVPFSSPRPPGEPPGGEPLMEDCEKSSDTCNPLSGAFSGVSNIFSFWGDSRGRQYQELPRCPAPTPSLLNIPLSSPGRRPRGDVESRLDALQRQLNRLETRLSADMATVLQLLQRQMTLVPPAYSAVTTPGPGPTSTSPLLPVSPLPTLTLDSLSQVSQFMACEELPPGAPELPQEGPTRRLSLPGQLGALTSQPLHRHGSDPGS

| Compound | IC50 (Cytochrome P450 2C9) [µM] | Stabilty [1] [%] | solubility kinetic [2] [µM] | IC50 (Cytochrome P450 3A4) [µM] | IC50 (Cytochrome P450 2C19) [µM] | Stabilty [3] [%] | IC50 (Cytochrome P450 1A2) [µM] | IC50 (Cytochrome P450 2D6) [µM] | Stabilty [4] [%] | IC50 (Gamma-secretase) [µM] | Cmax [5] [ng/mL] | Ratio [7] | F [8] [%] | BPR [9] | Papp [10] | Cmax [11] [ng/mL] | IC50 [12] [µM] | AUClast [13] [ng·h/mL] | BPR [14] | t1/2 [15] [h] | further results |
| --- | --- | --- | --- | --- | --- | --- | --- | --- | --- | --- | --- | --- | --- | --- | --- | --- | --- | --- | --- | --- | --- |
| COc1nc(-c2csc(Nc3cc(C(C)(C)C)nn3C(C)C)n2)ccc1-n1cnc(C)c1 | 14 | 75 | 23 (≈ 10.4 µg/mL) | 2.3 | 14 | 40 | > 100 | > 100 | 21 | 0.064 |  |  |  |  |  |  |  |  |  |  |  |
| CCn1nc(C2(C)CC2)cc1Nc1nc(-c2ccc(-n3cnc(C)c3)c(OC)n2)cs1 | > 100 | 73 | 6.7 (≈ 2.92 µg/mL) | 4.1 | > 100 | 81 | > 100 | > 100 | 67 | 0.032 | 384 | 1.3 | 63.8 | 0.62 | 18.5 10^-6 cm/s | 592 | 12.3 | 3976 | 0.57 | 3.84 | AUC [6]: 1378 ng·h/mL; AUClast [16]: 1247 ng·h/mL; Tmax [17]: 2 h; Vdss [18]: 3.609 L/kg; Tmax [19]: 4.98 min |
| COc1nc(-c2csc(Nc3c4c(nn3C)CCC4)n2)ccc1-n1cnc(C)c1 | > 100 | 71 | 44 (≈ 17.9 µg/mL) | 4.5 | 37 | 75 | > 100 | > 100 | 76 | 0.08 | 478 | 1.9 | 74.6 | 0.21 | 22.3 10^-6 cm/s | 580 | 0.92 | 2700 | 0.22 | 1.9 | t1/2 [20]: 1.6 h; AUClast [16]: 723 ng·h/mL; Tmax [17]: 1 h; Vdss [18]: 3.18 L/kg; Tmax [19]: 4.98 min |
| COc1nc(-c2csc(Nc3c4c(nn3CC(C)(C)O)CCCC4)n2)ccc1-n1cnc(C)c1 | 9 | 57 | 22 (≈ 10.6 µg/mL) |  | 3.9 | 78 | > 100 | > 100 | 12 | 0.038 |  |  |  |  | 17.5 10^-6 cm/s |  |  |  |  |  |  |
| COc1nc(-c2csc(Nc3c4c(nn3CCF)CCC4)n2)ccc1-n1cnc(C)c1 | > 100 | 68 | 23 (≈ 10.1 µg/mL) | 10.5 | 35 | 60 | > 100 | > 100 | 58 | 0.064 |  |  |  |  |  |  | 2.88 |  |  |  |  |
| CCn1nc2c(c1Nc1nc(-c3ccc(-n4cnc(C)c4)c(OC)n3)cs1)CCCCC2 | 37 | 41 | 4.3 (≈ 1.93 µg/mL) | 11 | 85 | 15 | > 100 | > 100 | 0.1 | 0.032 |  |  |  |  |  |  |  |  |  |  |  |
